The source made the active and inactive calls.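 How the source made its calls, unless noted: active means viability at or under a set limit in both replicates, limit being median viability minus 3 SD (cut at about 48% in these data, passing the limit was not always enough); inconclusive means at or under the limit in just one replicate; inactive means at or above the limit in both replicates.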

Here are results for 14 molecules from PubChem BioAssay.

Test [1] in a line: HUVEC growth inhibition – cell-based, human, primary screen (AID 575;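 active means viability at or below 30% in both replicate assays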;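 further: 100% = median of untreated cell wells with 0.1% DMSO on each plate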). The note with it: HUVEC proliferation, CellTiter-Glo luminescence, 72 h; at 10 µM; stronger effect = lower value. A digest of the protocol:
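system = HUVEC primary cells | amount = 1250 cells/well | buffer or medium = supplemented EBM, 2% fetal bovine serum | dosing = single-point 10 µM, DMSO 0.1% final | times = 72 h compound incubation | detection = CTG luminescence | read-out = % viability relative to median vehicle-well signal on each plate | control set = vehicle and MePR control wells | format = collagen-coated 384-well format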
A general note: Cellular ATP, detected with luciferase, serves as a proxy for viable cell number.

Test [2] can be described thus: H69AR cell proliferation blockers – human, duplicate replicates, primary screen (AID 580).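 Further: 100% = mean luminescence of untreated wells and 0% = no signal.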 Particulars: H69AR lung tumor cells viability, ATP luminescence, 72 h; at 10 µM; stronger effect = lower value.
A short description of test [3]: MRP1 drug-resistance reversers in H69AR cells – cell-based, doxorubicin co-treatment, pilot screen (AID 601;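 active means viability loss from added drug above about 55%, and viability with drug at most 40%, in both replicates, limit read from the data, passing the limit was not always enough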). The note with it: CellTiter-Glo, 72 h, at 10 µM; for differential viability (reversal): stronger effect = higher value.
Test [4] can be described thus: yeast transport mutant growth inhibition pilot in 384-well plates, post-Golgi transport modulator project (AID 636; in the data active means inhibition above about 31%). Particulars: absorbance 615 nm, about 18 h, stronger effect = higher value.
Test [5] can be described thus: growth suppression of yeast trafficking mutant, preliminary HTS, modulators of trafficking downstream of Golgi apparatus project, 1536-format plate, OD 615 nm (AID 637; in the data active means inhibition above about 30%). Particulars: yeast transport mutant growth, absorbance 615 nm, 18 h; stronger effect = higher value.
Where [6] appears, read: H69AR cells + 2 uM doxorubicin, measured here: viability with 2 uM doxorubicin, stronger effect = lower value.
Setting [7] is: H69AR cells, compound alone cytotoxicity.

The term viability denotes a read-out of living cells in per cent, often relative to untreated cells. The term inhibition denotes the change of the read-out against control, counted positive when it falls. As for `CC(C)CN1C(=O)c2ccc(C(=O)Nc3nccs3)cc2C1=O`, the viability was 90.8% (inactive) in test [1], 104% (inactive) in test [2], 82.6% in test [3] (setting [6]) and 104% in test [3] (setting [7]). For the same molecule, the differential viability (reversal) in test [3] (H69AR cells + 2 uM doxorubicin) is 21.4% (inactive). Also, the inhibition in test [4] is 0.39% (inactive); in test [5], 0.63% (inactive).

For `COCCn1cc(C(=O)NCCCN2CCC(C)CC2)c2c3ccccc3n(C)c2c1=O`, the viability in test [1] is 90.7% (inactive); in test [2], 88.8% (inactive); in test [3] (setting [6]) it was 86.2%; in test [3] (setting [7]) it was 88.8%. The differential viability (reversal) in test [3] (H69AR cells + 2 uM doxorubicin) is 2.62% (inactive). Moreover, the inhibition in test [4] is -5.97% (inactive); in test [5], 1.11% (inactive).

`CC(C)c1ccc(-c2nc(N3CCOCC3)[nH]c(=O)c2C#N)cc1`: the viability was 79.3% (inactive) in test [1], 98% (inactive) in test [2], 96.4% in test [3] (setting [6]) and 98% in test [3] (setting [7]). For the same molecule, the differential viability (reversal) in test [3] (H69AR cells + 2 uM doxorubicin) is 1.58% (inactive). The inhibition in test [4] is -6.4% (inactive); in test [5] it was 3.33% (inactive).

As to `CCOC(=O)Cc1nnc(NC(=O)CSc2nnc3c4ccccc4n(C(C)C)c3n2)s1`, the viability in test [1] is 83.9% (inactive); in test [2], 75.6% (inactive); in test [3] (setting [6]), 74.9%; in test [3] (setting [7]) it was 75.6%. In addition, in test [3] (H69AR cells + 2 uM doxorubicin), the differential viability (reversal) was 0.7% (inactive). For the same molecule, the inhibition in test [4] was -0.91% (inactive); in test [5], -1.43% (inactive).

In the case of `CN(C)c1ccnc(NCc2ccccc2)c1C#N`, the viability is 92.7% (inactive) in test [1], 85.8% (inactive) in test [2], 79.5% in test [3] (setting [6]) and 85.8% in test [3] (setting [7]). For the same molecule, in test [3] (H69AR cells + 2 uM doxorubicin), the differential viability (reversal) is 6.29% (inactive). The figures for the inhibition in test [4] and in test [5] were -4.53% (inactive) and 4.6% (inactive), respectively.

As to `CC1CCCC(NC(=O)CN2CCN(Cc3ccc(Cl)cc3)C2=O)C1C` (stereo not drawn), the viability was 108% (inactive) in test [1], 103% (inactive) in test [2], 86.4% in test [3] (setting [6]) and 103% in test [3] (setting [7]). The differential viability (reversal) in test [3] (H69AR cells + 2 uM doxorubicin) was 16.2% (inactive). Besides, the inhibition in test [4] is -1.43% (inactive); in test [5], 4.92% (inactive).

As for `COc1ccc(Br)cc1S(=O)(=O)N1CCOCC1`, the viability in test [1] is 99.7% (inactive); in test [2], 87.2% (inactive); in test [3] (setting [6]) it was 83.5%; in test [3] (setting [7]), 87.2%. In test [3] (H69AR cells + 2 uM doxorubicin), the differential viability (reversal) is 3.77% (inactive). The inhibition in test [4] is -2.76% (inactive); in test [5] it was 1.75% (inactive).

`CCS(=O)(=O)N1CCCC(C(=O)NCCc2ccc(OC)c(OC)c2)C1` (stereo not drawn): the viability in test [1] was 101% (inactive); in test [2], 104% (inactive); in test [3] (setting [6]), 94.5%; in test [3] (setting [7]) it was 104%. The differential viability (reversal) in test [3] (H69AR cells + 2 uM doxorubicin) was 9.14% (inactive). The inhibition in test [4] is 1.07% (inactive); in test [5], -0.95% (inactive).

With `CCOC(=O)NC(c1ccccc1)C1CCCCC1=O` (stereo not drawn), the viability in test [1] is 103% (inactive); in test [2], 94.2% (inactive); in test [3] (setting [6]), 88.3%; in test [3] (setting [7]), 94.2%. Moreover, the differential viability (reversal) in test [3] (H69AR cells + 2 uM doxorubicin) was 5.88% (inactive). Also, the inhibition in test [4] was -3.64% (inactive); in test [5] it was 0.32% (inactive).

For the molecule `N#CCCn1cnc2ccccc21`, the viability in test [1] was 108% (inactive); in test [2], 104% (inactive); in test [3] (setting [6]), 100%; in test [3] (setting [7]), 104%. Moreover, the differential viability (reversal) in test [3] (H69AR cells + 2 uM doxorubicin) was 3.56% (inactive). In addition, the inhibition is 0.52% (inactive) in test [4] and -3.97% (inactive) in test [5].

Consider `O=C(Nc1nc(-c2ccc(S(=O)(=O)N3CCCCCC3)cc2)cs1)c1cccs1`, for which the viability in test [1] is 73.6% (inactive); in test [2], 64.6% (inactive); in test [3] (setting [6]) it was 69.2%; in test [3] (setting [7]), 64.6%. The differential viability (reversal) in test [3] (H69AR cells + 2 uM doxorubicin) was -4.63% (inactive). For the same molecule, the inhibition in test [4] was -6.62% (inactive); in test [5], -3.81% (inactive).

As to `CCc1ccc(NC(=O)c2cc(-c3ccco3)on2)cc1`, the viability in test [1] was 75.1% (inactive); in test [2], 91.3% (inactive); in test [3] (setting [6]), 108%; in test [3] (setting [7]) it was 91.3%. For the same molecule, the differential viability (reversal) in test [3] (H69AR cells + 2 uM doxorubicin) is -16.3% (inactive). In addition, the inhibition in test [4] is -1.45% (inactive); in test [5] it was -4.6% (inactive).

In the case of `CCn1cc(/C=C(/C#N)S(=O)(=O)c2ccccc2)cn1`, the viability is 110% (inactive) in test [1], 95.3% (inactive) in test [2], 85.8% in test [3] (setting [6]) and 95.3% in test [3] (setting [7]). In addition, the differential viability (reversal) in test [3] (H69AR cells + 2 uM doxorubicin) is 9.54% (inactive). Besides, the inhibition in test [4] is -7.24% (inactive); in test [5], -4.6% (inactive).

In the case of `CCSc1nnc(NC(=O)c2cc(C)oc2C)s1`, the viability in test [1] was 85% (inactive); in test [2] it was 99.7% (inactive); in test [3] (setting [6]), 87.1%; in test [3] (setting [7]), 99.7%. Also, in test [3] (H69AR cells + 2 uM doxorubicin), the differential viability (reversal) was 12.6% (inactive). For the same molecule, the inhibition is -3.55% (inactive) in test [4] and 3.33% (inactive) in test [5].
